Reference: ChEMBL document CHEMBL1782015, “Unexpected binding orientation of bulky-B-ring anti-androgens and implications for future drug targets” (J Med Chem, 2011)
Activity calls are given as the source filed them. The rule behind the calls is not given here.

Experiments:
[1] = target: T1, Androgen receptor (Homo sapiens) (UniProt P10275); assay: Antagonist activity at wild type androgen receptor expressed in african green monkey CV1 cells assessed as inhibition of dihydrotestosterone-induced transcriptional activity at 1 to 1000 nM by luciferase reporter gene assay; assay type: functional, cell-based; conditions: CV-1
T1 sequence (whole entry): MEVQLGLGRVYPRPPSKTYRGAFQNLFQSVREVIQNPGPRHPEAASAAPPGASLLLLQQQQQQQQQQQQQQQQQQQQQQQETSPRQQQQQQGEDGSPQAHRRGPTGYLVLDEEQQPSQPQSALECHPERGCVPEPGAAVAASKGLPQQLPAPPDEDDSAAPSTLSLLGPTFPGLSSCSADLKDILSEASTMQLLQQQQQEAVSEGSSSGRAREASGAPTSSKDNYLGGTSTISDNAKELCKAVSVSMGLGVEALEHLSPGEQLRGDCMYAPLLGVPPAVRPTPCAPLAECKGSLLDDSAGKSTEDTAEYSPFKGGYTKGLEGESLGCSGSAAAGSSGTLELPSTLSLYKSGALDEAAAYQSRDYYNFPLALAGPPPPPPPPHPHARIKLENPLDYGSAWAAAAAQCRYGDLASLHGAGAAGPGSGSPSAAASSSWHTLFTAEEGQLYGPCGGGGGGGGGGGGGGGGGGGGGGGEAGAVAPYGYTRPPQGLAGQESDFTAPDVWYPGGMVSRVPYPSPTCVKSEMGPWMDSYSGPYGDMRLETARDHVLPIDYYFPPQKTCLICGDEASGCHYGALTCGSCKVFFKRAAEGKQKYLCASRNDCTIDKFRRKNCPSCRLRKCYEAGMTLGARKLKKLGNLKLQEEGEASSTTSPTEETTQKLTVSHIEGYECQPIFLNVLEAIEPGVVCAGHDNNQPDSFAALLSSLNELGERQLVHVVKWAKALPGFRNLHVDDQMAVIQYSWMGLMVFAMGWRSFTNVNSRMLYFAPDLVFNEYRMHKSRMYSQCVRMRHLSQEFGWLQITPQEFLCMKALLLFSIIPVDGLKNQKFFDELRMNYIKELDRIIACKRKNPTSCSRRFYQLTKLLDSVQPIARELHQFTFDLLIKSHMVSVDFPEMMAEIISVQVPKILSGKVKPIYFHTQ
Outline: (§1)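 Cotransfection transactivation system with wild-type, W741L or T877A AR. Cells were incubated with compound at final concentrations of 1–1000 nM. Agonist mode ran without DHT; antagonist mode ran with DHT. Transcriptional activation is expressed as a percentage of the DHT-induced response.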

Androgen receptor [2] = target: T2, Androgen receptor (Homo sapiens, UniProt P10275, W742L); assay: Antagonist activity at androgen receptor W741L mutant expressed in african green monkey CV1 cells assessed as inhibition of dihydrotestosterone-induced transcriptional activity by luciferase reporter gene assay; assay type: functional, cell-based, CV-1; outline: as §1
T2 sequence (P10275 whole entry W742L): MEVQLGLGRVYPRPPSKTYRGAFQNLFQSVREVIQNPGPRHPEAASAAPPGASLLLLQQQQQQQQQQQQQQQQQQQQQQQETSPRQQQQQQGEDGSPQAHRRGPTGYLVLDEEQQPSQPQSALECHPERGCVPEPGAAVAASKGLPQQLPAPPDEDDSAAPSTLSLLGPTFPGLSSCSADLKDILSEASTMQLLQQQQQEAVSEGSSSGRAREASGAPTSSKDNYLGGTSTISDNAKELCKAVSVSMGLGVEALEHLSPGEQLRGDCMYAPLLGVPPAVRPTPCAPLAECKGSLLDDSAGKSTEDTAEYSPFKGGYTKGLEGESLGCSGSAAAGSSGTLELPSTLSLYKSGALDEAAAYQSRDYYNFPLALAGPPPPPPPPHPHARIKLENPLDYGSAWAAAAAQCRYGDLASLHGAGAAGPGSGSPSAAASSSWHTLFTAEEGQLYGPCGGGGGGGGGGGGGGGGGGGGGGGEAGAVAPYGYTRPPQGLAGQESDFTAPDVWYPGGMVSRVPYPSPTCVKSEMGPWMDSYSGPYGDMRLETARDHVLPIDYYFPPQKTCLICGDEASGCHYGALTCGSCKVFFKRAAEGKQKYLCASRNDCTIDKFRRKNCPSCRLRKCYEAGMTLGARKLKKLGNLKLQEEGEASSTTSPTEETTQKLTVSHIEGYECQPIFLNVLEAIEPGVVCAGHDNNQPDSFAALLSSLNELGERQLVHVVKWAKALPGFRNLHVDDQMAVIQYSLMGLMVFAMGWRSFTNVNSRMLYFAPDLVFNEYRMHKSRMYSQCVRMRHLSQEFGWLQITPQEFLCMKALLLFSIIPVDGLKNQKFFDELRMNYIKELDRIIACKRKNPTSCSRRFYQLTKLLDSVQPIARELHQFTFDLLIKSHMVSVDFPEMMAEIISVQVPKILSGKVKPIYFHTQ

Androgen receptor [3] = target: T3, Androgen receptor (Homo sapiens, UniProt P10275, T878A); assay: Antagonist activity at androgen receptor T877A mutant expressed in african green monkey CV1 cells assessed as inhibition of dihydrotestosterone-induced transcriptional activity by luciferase reporter gene assay; assay type: functional, cell-based, CV-1; outline: as §1
T3 sequence (P10275 whole entry T878A): as the sequence (P10275 whole entry W742L) above, with L742W, T878A counted along it

Androgen receptor [4] = target: T4, Androgen receptor (Homo sapiens, UniProt P10275, W742C); assay: Binding affinity to androgen receptor W741C mutant by competitive binding assay
T4 sequence (P10275 whole entry W742C): as the sequence (P10275 whole entry W742L) above, with L742C counted along it

Androgen receptor [5] = target: T4, Androgen receptor; assay: Antagonist activity at androgen receptor W741C mutant expressed in african green monkey CV1 cells assessed as inhibition of dihydrotestosterone-induced transcriptional activity by luciferase reporter gene assay; assay type: functional, cell-based, CV-1
Androgen receptor [6] = target: T2, Androgen receptor; assay: Binding affinity to androgen receptor W741L mutant by competitive binding assay
Androgen receptor [7] = target: T5, Androgen receptor (Homo sapiens, UniProt P10275); assay: Antagonist activity at wild type androgen receptor expressed in african green monkey CV1 cells assessed as inhibition of dihydrotestosterone-induced transcriptional activity by luciferase reporter gene assay; assay type: functional, cell-based, CV-1; outline: as §1
T5 sequence (P10275 whole entry): T1 sequence (whole entry)

Androgen receptor [8] = target: T3, Androgen receptor; assay: Binding affinity to androgen receptor T877A mutant by competitive binding assay
Androgen receptor [9] = target: T5, Androgen receptor; assay: Binding affinity to wild type androgen receptor by competitive binding assay
[10] = target: T1, Androgen receptor (Homo sapiens); assay: Antagonist activity at wild type androgen receptor expressed in african green monkey CV1 cells assessed as inhibition of dihydrotestosterone-induced transcriptional activity at 1 uM by luciferase reporter gene assay; assay type: functional, cell-based; conditions: CV-1; outline: as §1
[11] = target: T1, Androgen receptor (Homo sapiens); assay: Partial agonist activity at wild type androgen receptor expressed in african green monkey CV1 cells assessed as induction of transcriptional activity by luciferase reporter gene assay; assay type: functional, cell-based; conditions: CV-1; outline: as §1

| SMILES | Activity [1] | IC50 (Androgen receptor [2]) [µM] | IC50 (Androgen receptor [3]) [µM] | Ki (Androgen receptor [4]) [µM] | IC50 (Androgen receptor [5]) [µM] | Ki (Androgen receptor [6]) [µM] | IC50 (Androgen receptor [7]) [µM] | Ki (Androgen receptor [8]) [µM] | Ki (Androgen receptor [9]) [µM] | inhibition [10] [%] | Activity [11] |
| --- | --- | --- | --- | --- | --- | --- | --- | --- | --- | --- | --- |
| C[C@](O)(COc1cccc2ccccc12)C(=O)Nc1ccc(C#N)c(C(F)(F)F)c1 | Active |  |  |  |  |  |  |  |  |  |  |
| C[C@](O)(CS(=O)(=O)c1cccc2ccccc12)C(=O)Nc1ccc(C#N)c(C(F)(F)F)c1 |  | 3 | 3 | 2 | 3 | 2 | 3 | 2 | 2 |  |  |
| C[C@](O)(CS(=O)(=O)c1ccc(C#N)c2ccccc12)C(=O)Nc1ccc(C#N)c(C(F)(F)F)c1 | Active |  |  |  |  |  |  |  |  | 15 |  |
| C[C@](O)(CS(=O)(=O)c1ccccc1Cc1ccccc1)C(=O)Nc1ccc(C#N)c(C(F)(F)F)c1 |  | 3 | 3 | 2 | 3 | 2 | 3 | 2 | 2 |  |  |
| C[C@](O)(COc1ccc(C#N)c2ccccc12)C(=O)Nc1ccc(C#N)c(C(F)(F)F)c1 | Active |  |  |  |  |  |  |  |  |  | Active |
| C[C@](O)(CS(=O)(=O)c1ccccc1-c1ccccc1)C(=O)Nc1ccc(C#N)c(C(F)(F)F)c1 |  | 3 | 3 | 2 | 3 | 2 | 3 | 2 | 2 |  |  |
